Legend:
HeLa [1] = experiment: Antiproliferative activity against human HeLa cells assessed as cell survival ratio at 0.5 uM treated 1 hr before 2Gy ionizing radiation measured after 6 to 8 days by DMR clonogenic assay; type: functional
Summary of the method: (§1)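 HeLa cells seeded in 6-well dishes, incubated overnight at 37 °C/5% CO2, pre-treated 1 h with vehicle or inhibitor (0.1 or 0.5 μM), then given 2 Gy X-ray IR and held overnight. Medium then replaced without compound and culture continued 6-8 days. Colonies Giemsa-stained and counted automatically. DMR = % survival (vehicle, 2 Gy) / % survival (compound, 2 Gy).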

[2] = biological target: DNA-dependent protein kinase catalytic subunit (Homo sapiens, UniProt P78527); experiment: Inhibition of human DNA-PK using GST-tagged p53N66 as substrate after 1 hr by ELISA-based chemiluminiscence assay
DNA-dependent protein kinase catalytic subunit, sequence (P78527 whole entry): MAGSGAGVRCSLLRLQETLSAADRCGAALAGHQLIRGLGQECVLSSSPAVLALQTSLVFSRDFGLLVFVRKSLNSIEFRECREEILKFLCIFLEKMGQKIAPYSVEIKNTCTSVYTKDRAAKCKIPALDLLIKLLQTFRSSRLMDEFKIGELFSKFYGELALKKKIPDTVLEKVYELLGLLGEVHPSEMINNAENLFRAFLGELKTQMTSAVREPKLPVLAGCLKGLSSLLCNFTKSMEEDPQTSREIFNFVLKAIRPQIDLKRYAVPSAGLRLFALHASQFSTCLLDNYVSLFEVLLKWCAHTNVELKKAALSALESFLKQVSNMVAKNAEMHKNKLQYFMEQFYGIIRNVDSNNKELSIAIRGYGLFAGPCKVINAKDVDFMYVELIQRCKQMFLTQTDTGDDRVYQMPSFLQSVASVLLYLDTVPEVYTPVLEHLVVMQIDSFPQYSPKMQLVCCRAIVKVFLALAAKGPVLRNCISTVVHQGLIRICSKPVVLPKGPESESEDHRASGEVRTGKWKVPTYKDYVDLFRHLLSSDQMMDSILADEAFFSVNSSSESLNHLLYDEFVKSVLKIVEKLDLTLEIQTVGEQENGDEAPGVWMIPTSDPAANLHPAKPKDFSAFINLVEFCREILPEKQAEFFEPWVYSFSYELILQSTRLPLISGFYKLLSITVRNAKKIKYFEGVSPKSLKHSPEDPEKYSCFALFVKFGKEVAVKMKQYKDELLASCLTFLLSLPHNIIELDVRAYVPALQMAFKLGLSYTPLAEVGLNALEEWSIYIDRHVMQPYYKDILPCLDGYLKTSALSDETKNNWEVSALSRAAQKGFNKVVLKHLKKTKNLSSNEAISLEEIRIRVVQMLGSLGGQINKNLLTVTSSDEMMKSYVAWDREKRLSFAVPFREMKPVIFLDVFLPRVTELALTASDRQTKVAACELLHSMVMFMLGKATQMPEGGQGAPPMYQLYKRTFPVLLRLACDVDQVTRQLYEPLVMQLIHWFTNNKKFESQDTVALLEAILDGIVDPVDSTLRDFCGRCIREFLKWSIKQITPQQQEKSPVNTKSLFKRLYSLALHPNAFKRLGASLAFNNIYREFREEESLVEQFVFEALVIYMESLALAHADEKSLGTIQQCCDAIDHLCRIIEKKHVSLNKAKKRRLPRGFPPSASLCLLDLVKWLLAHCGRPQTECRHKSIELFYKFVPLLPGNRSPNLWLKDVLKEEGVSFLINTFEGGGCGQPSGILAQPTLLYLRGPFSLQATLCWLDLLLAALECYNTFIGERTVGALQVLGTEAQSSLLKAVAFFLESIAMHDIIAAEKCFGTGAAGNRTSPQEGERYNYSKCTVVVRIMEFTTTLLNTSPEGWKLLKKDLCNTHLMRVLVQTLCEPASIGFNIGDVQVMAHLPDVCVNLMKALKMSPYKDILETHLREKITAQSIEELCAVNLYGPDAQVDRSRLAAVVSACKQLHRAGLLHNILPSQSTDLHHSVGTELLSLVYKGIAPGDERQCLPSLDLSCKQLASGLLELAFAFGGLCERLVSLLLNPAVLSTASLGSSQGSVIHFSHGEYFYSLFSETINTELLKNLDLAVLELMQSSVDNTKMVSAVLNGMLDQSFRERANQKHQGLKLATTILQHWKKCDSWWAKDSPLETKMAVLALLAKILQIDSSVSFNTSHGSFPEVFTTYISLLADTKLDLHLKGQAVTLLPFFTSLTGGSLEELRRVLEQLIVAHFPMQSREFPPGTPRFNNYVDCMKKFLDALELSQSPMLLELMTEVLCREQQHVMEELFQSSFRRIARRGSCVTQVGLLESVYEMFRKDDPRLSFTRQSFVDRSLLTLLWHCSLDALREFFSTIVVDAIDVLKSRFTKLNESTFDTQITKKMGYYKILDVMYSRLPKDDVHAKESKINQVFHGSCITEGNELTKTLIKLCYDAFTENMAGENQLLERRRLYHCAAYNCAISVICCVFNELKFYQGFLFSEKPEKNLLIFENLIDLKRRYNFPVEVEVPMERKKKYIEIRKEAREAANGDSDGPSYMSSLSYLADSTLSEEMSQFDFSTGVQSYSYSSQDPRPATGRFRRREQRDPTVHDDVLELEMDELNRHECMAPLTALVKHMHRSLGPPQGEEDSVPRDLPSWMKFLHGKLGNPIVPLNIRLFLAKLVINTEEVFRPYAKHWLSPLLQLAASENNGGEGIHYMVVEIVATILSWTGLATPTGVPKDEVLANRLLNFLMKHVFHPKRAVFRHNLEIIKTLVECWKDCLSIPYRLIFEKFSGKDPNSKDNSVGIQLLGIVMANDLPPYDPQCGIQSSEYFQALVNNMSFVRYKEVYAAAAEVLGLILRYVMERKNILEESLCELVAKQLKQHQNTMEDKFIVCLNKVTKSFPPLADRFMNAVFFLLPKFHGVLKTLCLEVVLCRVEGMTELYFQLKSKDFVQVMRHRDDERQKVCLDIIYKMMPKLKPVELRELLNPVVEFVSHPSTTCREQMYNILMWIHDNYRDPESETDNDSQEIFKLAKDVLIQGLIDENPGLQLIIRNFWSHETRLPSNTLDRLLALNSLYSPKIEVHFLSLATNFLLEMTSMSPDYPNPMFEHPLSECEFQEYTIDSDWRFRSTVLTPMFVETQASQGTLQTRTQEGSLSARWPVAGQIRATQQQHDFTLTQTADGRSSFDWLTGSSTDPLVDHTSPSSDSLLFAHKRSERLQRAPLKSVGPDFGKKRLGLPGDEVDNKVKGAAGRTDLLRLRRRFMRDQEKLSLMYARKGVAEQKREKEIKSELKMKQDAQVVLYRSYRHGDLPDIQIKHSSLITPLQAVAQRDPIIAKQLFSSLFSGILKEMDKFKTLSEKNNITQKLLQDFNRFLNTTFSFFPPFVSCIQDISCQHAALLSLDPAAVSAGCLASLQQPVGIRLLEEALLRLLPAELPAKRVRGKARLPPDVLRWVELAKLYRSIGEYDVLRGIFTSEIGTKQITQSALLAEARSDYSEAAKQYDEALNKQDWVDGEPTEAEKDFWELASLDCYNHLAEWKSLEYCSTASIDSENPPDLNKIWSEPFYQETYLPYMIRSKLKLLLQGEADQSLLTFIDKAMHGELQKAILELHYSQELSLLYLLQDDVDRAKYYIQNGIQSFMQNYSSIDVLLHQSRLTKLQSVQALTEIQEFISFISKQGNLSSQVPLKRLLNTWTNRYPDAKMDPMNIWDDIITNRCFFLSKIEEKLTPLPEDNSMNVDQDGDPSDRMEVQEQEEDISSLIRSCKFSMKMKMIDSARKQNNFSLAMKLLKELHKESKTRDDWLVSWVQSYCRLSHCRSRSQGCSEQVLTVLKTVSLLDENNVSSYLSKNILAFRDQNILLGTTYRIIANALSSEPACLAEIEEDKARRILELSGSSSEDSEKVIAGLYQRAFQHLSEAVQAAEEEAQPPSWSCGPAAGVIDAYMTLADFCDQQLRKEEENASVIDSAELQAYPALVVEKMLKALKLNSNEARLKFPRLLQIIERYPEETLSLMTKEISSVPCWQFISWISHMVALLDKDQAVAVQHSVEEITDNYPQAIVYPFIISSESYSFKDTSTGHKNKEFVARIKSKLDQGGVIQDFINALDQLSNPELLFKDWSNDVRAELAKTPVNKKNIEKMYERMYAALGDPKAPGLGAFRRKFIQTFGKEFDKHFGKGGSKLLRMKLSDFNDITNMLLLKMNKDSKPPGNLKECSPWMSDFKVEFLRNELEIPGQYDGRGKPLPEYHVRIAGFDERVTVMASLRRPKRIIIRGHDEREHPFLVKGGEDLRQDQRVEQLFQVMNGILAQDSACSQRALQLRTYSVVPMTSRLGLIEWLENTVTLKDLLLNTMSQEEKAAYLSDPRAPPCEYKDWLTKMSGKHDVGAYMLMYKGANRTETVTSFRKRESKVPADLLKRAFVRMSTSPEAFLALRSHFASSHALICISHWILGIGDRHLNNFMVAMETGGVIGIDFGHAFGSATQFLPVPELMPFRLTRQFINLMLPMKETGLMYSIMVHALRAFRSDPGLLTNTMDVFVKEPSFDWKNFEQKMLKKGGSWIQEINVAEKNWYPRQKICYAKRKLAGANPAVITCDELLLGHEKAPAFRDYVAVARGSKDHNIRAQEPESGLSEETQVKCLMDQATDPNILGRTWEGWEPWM

HeLa [3] = experiment: Antiproliferative activity against human HeLa cells assessed as cell survival ratio at 0.1 uM treated 1 hr before 2Gy ionizing radiation measured after 6 to 8 days by DMR clonogenic assay; type: functional; summary of the method: as §1

Structure (SMILES)	IC50 [2]	Ratio (HeLa [1])	Ratio (HeLa [3])
CN1CCCN(C(=O)COc2ccc(-c3cccc4c(=O)cc(N5CCOCC5)oc34)c3sc4ccccc4c23)CC1	0.044 µM	2	1.1
CN1CCCN(CC(=O)Nc2ccc(-c3cccc4c(=O)cc(N5CCOCC5)oc34)c3sc4ccccc4c23)CC1	0.055 µM	7.6	1.7
O=C(CCNCCN1CCCCC1)Nc1ccc(-c2cccc3c(=O)cc(N4CCOCC4)oc23)c2sc3ccccc3c12	0.033 µM	3.3	1
CN1CCCC1CCNCC(=O)Nc1ccc(-c2cccc3c(=O)cc(N4CCOCC4)oc23)c2sc3ccccc3c12 (stereo unspecified)	0.043 µM	2.4	1.1
CN1CCN(CCC(=O)Nc2ccc(-c3cccc4c(=O)cc(N5CCOCC5)oc34)c3sc4ccccc4c23)CC1	0.028 µM	6.6	1
CN(C)CCN(C)CCC(=O)Nc1ccc(-c2cccc3c(=O)cc(N4CCOCC4)oc23)c2sc3ccccc3c12	0.078 µM	5.1	1.2
NCCNCCC(=O)Nc1ccc(-c2cccc3c(=O)cc(N4CCOCC4)oc23)c2sc3ccccc3c12	0.022 µM	1.4	1.2
O=C(CNCCN1CCCCC1)Nc1ccc(-c2cccc3c(=O)cc(N4CCOCC4)oc23)c2sc3ccccc3c12	0.061 µM	9.6	1.3
CCN1CCN(CCC(=O)Nc2ccc(-c3cccc4c(=O)cc(N5CCOCC5)oc34)c3sc4ccccc4c23)CC1	0.033 µM	4.1	1.4
O=C(CCN1CCN(c2ccccn2)CC1)Nc1ccc(-c2cccc3c(=O)cc(N4CCOCC4)oc23)c2sc3ccccc3c12	0.024 µM	4.4	1.5

More lines, in order of falling IC50 [2], values ahead:

IC50 [2]	Structure (SMILES)	Ratio (HeLa [1])	Ratio (HeLa [3])
0.022 µM	O=C(CN1CCCNCC1)Nc1ccc(-c2cccc3c(=O)cc(N4CCOCC4)oc23)c2sc3ccccc3c12	1.5	1.4
0.021 µM	O=C(CN1CCCCC1)Nc1ccc(-c2cccc3c(=O)cc(N4CCOCC4)oc23)c2sc3ccccc3c12	10.4	1.2
0.018 µM	COCCN(CCOC)CC(=O)Nc1ccc(-c2cccc3c(=O)cc(N4CCOCC4)oc23)c2sc3ccccc3c12	7.9	1.5
0.016 µM	CC(C)N1CCN(C(=O)COc2ccc(-c3cccc4c(=O)cc(N5CCOCC5)oc34)c3sc4ccccc4c23)CC1	3.1	1.3
0.012 µM	O=C(CNCCN1CCOCC1)Nc1ccc(-c2cccc3c(=O)cc(N4CCOCC4)oc23)c2sc3ccccc3c12	4.7	1.4
0.012 µM	CCN(CC)CCC(=O)Nc1ccc(-c2cccc3c(=O)cc(N4CCOCC4)oc23)c2sc3ccccc3c12	5.7	1.8
0.012 µM	NCC(=O)Nc1ccc(-c2cccc3c(=O)cc(N4CCOCC4)oc23)c2sc3ccccc3c12	9	2.5
0.01 µM	CN(C)CCN1CCN(CC(=O)Nc2ccc(-c3cccc4c(=O)cc(N5CCOCC5)oc34)c3sc4ccccc4c23)CC1	5.9	1.7
0.009 µM	O=C(CCNCCCN1CCOCC1)Nc1ccc(-c2cccc3c(=O)cc(N4CCOCC4)oc23)c2sc3ccccc3c12	1.4	0.9
0.008 µM	CN(C)CCOc1ccc(-c2cccc3c(=O)cc(N4CCOCC4)oc23)c2sc3ccccc3c12	3.3	1.8
0.006 µM	COC(=O)[C@H](CO)NC(=O)COc1ccc(-c2cccc3c(=O)cc(N4CCOCC4)oc23)c2sc3ccccc3c12	6.1	1.5
0.006 µM	CC(C)NCC(=O)CN1CCN(CC(=O)Nc2ccc(-c3cccc4c(=O)cc(N5CCOCC5)oc34)c3sc4ccccc4c23)CC1	8.8	2
